Compound activity deposited in PubChem BioAssay by several laboratories.
Hits are enriched below; roughly 4.4% of the tested compounds scored in any of these assays.
TbMetRS inhib – T. brucei MetRS inhibitors, primary screen, biochemical, luminescence. methionyl-tRNA synthetase (Trypanosoma brucei brucei). purified T. brucei MetRS, ATP depletion, Kinase-Glo luminescence. inhibition, % at 11.9 µM. 360,000 compounds, 0.4% hits. AID 624268, 2012;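 active means inhibition above a per-plate cutoff of the control wells' mean inhibition plus 3 SD, cut at about 5.5% in these data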;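 further: 0% = DMSO wells median and 100% = median of wells with control inhibitor compound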
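Dosing: 11.9 µM compound single dose, 0.9% DMSO; Assay system: purified T. brucei MetRS enzyme; Measured by: Kinase-Glo luciferase luminescence reporting remaining unconsumed ATP; Schedule: 15 min plus 2 h at 25 °C.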
MsrA inh – bovine MsrA enzyme inhibitors, primary screen, biochemical, absorbance, HTS. Methionine sulfoxide reductase A (Bos taurus). purified bovine MsrA, absorbance read-out. inhibition, % at 15.5 µM. 360,000 compounds, 0.75% hits. AID 651718, 2012; in the data active means inhibition above about 4.5%;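 further: 0% = vehicle wells with enzyme and 100% = reference inhibitor wells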
AI-2 QS modul – Vibrio harveyi AI-2 quorum sensing modulators, primary screen, JMH597 strain, luminescence/OD600 ratio | Vibrio harveyi JMH597 AI-2 luminescence/OD600 ratio, 9 h; active compounds read low; strain lacks LuxN and CqsS sensors; 0 = neutral-control median | activity change, % at 7.5 µM | 300,000 compounds, 0.4% hits; in the data active means activity change below about -75%, passing the limit was not always enough;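 further: luminescence divided by OD600 gain over 9 h not by final OD600 alone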
AHR activator – AHR activators, primary screen, cell-based, luminescence, luciferase reporter, human; AID 2796, 2010; Aryl hydrocarbon receptor (Homo sapiens), P35869; activation, % at 5 µM; AHR-responsive luciferase reporter cells; 320,000 compounds, 2.5% hits; in the data active means activation above about 47%;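 further: 0% = vehicle wells and 100% = reference agonist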
m5-HT2A agonist – mouse Htr2a agonists via beta-arrestin recruitment, primary screen, cell-based, luminescence | 5-hydroxytryptamine receptor 2A (Mus musculus), P35363 | 360,000 compounds, 0.66% hits | activation, % at 7.6 µM | CHO-K1 mHTR2A beta-arrestin complementation; percent of 30 µM serotonin response;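 active means activation above a run cutoff, the mean activation of all tested compounds plus 3 SD, cut at about 14% in these data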;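 further: 0% = plate median of compound wells and 100% = 30 µM serotonin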
Target sequence (P35363 whole entry, looked up): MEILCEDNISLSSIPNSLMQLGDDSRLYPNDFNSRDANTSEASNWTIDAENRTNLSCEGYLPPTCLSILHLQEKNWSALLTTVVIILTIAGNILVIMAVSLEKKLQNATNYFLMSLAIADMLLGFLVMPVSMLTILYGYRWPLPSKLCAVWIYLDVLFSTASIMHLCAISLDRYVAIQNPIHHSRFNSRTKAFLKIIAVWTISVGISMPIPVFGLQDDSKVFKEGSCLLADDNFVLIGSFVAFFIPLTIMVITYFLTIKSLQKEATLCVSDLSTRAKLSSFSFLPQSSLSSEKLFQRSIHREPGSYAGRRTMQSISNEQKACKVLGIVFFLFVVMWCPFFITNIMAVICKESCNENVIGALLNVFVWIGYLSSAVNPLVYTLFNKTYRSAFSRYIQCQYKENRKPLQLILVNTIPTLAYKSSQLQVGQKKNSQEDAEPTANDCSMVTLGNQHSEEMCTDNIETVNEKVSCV
bovine MsrA act – bovine MsrA enzyme activators, primary screen, biochemical, absorbance, HTS; Methionine sulfoxide reductase A (Bos taurus); purified bovine MsrA, absorbance read-out; activation, % at 10.6 µM; 360,000 compounds, 0.3% hits; in the data active means activation above about 7.5%;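 further: 0% = vehicle and 100% = reference activator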
The depositor's hits bear a star.

How did CCC1(c2ccccc2)NC(=O)N(CC(=O)NCc2ccc(OC)cc2)C1=O (centres undefined) do in these assays?
TbMetRS inhib: 0; MsrA inh: -1; AI-2 QS modul: -80*; AHR activator: 1; m5-HT2A agonist: 4; bovine MsrA act: -2

What do the screens show for `Clc1ccccc1OCCCCn1ccnc1`?
TbMetRS inhib: 0; MsrA inh: 0; AI-2 QS modul: 6; AHR activator: 74*; m5-HT2A agonist: -5; bovine MsrA act: -4

How did COc1ccc2[nH]c(=O)c(CN(C(=O)NC3CCCCC3)C3CCCC3)cc2c1 do in these assays?
TbMetRS inhib: 0; MsrA inh: 1; AI-2 QS modul: 6; AHR activator: -2; m5-HT2A agonist: 5; bovine MsrA act: -2

How did O=C(c1ccc2c(=O)n(C3CCCC3)c(=S)[nH]c2c1)N1CCN(C2CCCCC2)CC1 do in these assays?
TbMetRS inhib: 0; MsrA inh: 0; AI-2 QS modul: 20; AHR activator: 1; m5-HT2A agonist: 9; bovine MsrA act: -3

How did CCN1CCCC1CNC(=O)c1cc2c(-c3cccc(OC)c3)nn(C)c2s1 (centres undefined) do in these assays?
TbMetRS inhib: 0; MsrA inh: 2; AI-2 QS modul: -5; AHR activator: 26; m5-HT2A agonist: -8; bovine MsrA act: -3

How did CN1CCN(/N=C/c2nc(-c3ccccc3Cl)n3ccccc23)CC1 do in these assays?
TbMetRS inhib: 0; MsrA inh: 2; AI-2 QS modul: -13; AHR activator: 25; m5-HT2A agonist: -1; bovine MsrA act: -3

How did O=C(Nc1ccc2c(c1)OCCO2)C(C1CC1)N1CCN(C/C=C/c2ccccc2)CC1 (centres undefined) do in these assays?
TbMetRS inhib: 0; MsrA inh: -1; m5-HT2A agonist: -3; bovine MsrA act: -2

How did CCOC(=O)N(C)[C@H]1C[C@H]2c3[nH]c4c(-c5ccccc5)cccc4c3CCN2C(=O)[C@H]1[C@H](C)O do in these assays?
MsrA inh: -1

What do the screens show for `Cc1c(S(=O)(=O)N2CCCCC2)c(=O)n(C)c(=O)n1C`?
TbMetRS inhib: 0; MsrA inh: 0; AI-2 QS modul: 25; AHR activator: -1; m5-HT2A agonist: -3; bovine MsrA act: -2

How did Cc1cccc(NS(=O)(=O)c2cc(C(=O)N3CCCCCC3)ccc2C)c1 do in these assays?
TbMetRS inhib: 0; MsrA inh: 1; AI-2 QS modul: 10; AHR activator: -2; m5-HT2A agonist: 1; bovine MsrA act: -1

How did CCc1nnc(NC(=O)CSc2ccc(-c3nc4ccccc4[nH]3)cn2)s1 do in these assays?
TbMetRS inhib: 9.9*; MsrA inh: 2; AI-2 QS modul: -38; AHR activator: 21; m5-HT2A agonist: 2; bovine MsrA act: -8

How did COc1ccc(-c2oc(=O)c3cc(OC)c(OC)cc3c2C#CCCO)cc1 do in these assays?
TbMetRS inhib: -3; MsrA inh: 0; AHR activator: 18; m5-HT2A agonist: 2; bovine MsrA act: -6

Results for COc1ccccc1N=NC1C(=O)N(C(N)=S)N=C1C (centres undefined) ?
TbMetRS inhib: 0; MsrA inh: 0; AI-2 QS modul: 17; AHR activator: 64*; m5-HT2A agonist: -4; bovine MsrA act: -3

How did COCc1cc(N2CCNC[C@H]2C)ccc1N1CCN(Cc2ccccc2)[C@@H](C)C1 do in these assays?
MsrA inh: 0

What do the screens show for `Cc1ccc(-n2nc(C)c(/C=N/NC(=O)c3cccnc3)c2Cl)cc1`?
TbMetRS inhib: 0; MsrA inh: -1; AI-2 QS modul: 20; AHR activator: 47*; m5-HT2A agonist: -1; bovine MsrA act: -3

Results for Cc1ccc2nc(SC(C(=O)Nc3ccc(F)cc3)c3ccccc3)[nH]c2c1 (centres undefined) ?
TbMetRS inhib: 3; MsrA inh: 1; AI-2 QS modul: 11; AHR activator: 79*; m5-HT2A agonist: -5; bovine MsrA act: -2

Results for CCOC(=O)C1CCN(c2cc3c(cc2NC(=O)c2ccc(OC)c(OC)c2)n(C)c(=O)n3C)CC1 ?
TbMetRS inhib: 0; MsrA inh: 0; AI-2 QS modul: 14; AHR activator: 1; m5-HT2A agonist: 11; bovine MsrA act: -1

How did C(=N\Nc1nc2ccccc2[nH]1)/c1cccc2cccnc12 do in these assays?
TbMetRS inhib: 3; MsrA inh: 1; AI-2 QS modul: 26; AHR activator: 42; m5-HT2A agonist: -14; bovine MsrA act: -3

Results for CCc1c(C(=O)Nc2cc(C)ccc2OC)[nH]c(C)c1C(C)=O ?
TbMetRS inhib: 0; MsrA inh: 1; AI-2 QS modul: 25; AHR activator: 52*; m5-HT2A agonist: 0; bovine MsrA act: 1

What do the screens show for `COc1ccc(NC(=O)c2oc3ccccc3c2C)c(OC)c1`?
TbMetRS inhib: 0; MsrA inh: 0; AI-2 QS modul: 12; AHR activator: 58*; m5-HT2A agonist: -5; bovine MsrA act: 0

What do the screens show for `CCn1c2ccccc2c2cc(NC(=O)COC(=O)c3cc(Cl)c(N)cc3OC)ccc21`?
TbMetRS inhib: 0; MsrA inh: 1; AI-2 QS modul: 84; AHR activator: 73*; m5-HT2A agonist: 3; bovine MsrA act: -3

What do the screens show for `CC(C)(C)CN1CCN(CC#Cc2ccccc2)CC1CCO` (centres undefined)?
TbMetRS inhib: 0; MsrA inh: 1; AI-2 QS modul: -5; AHR activator: 59*; m5-HT2A agonist: -1; bovine MsrA act: 1

How did CCSc1nc2c(c(=O)[nH]1)C(c1ccncc1)C(C(=O)OC(C)C)=C(C)N2 (centres undefined) do in these assays?
TbMetRS inhib: 0; MsrA inh: -1; AI-2 QS modul: 25; AHR activator: 48*; m5-HT2A agonist: 3; bovine MsrA act: -3

Results for COc1ccc(-c2oc3cccnc3c2/C=C/c2ccc(OC)c(OC)c2)cc1 ?
TbMetRS inhib: 0; MsrA inh: 2; AI-2 QS modul: 16; AHR activator: 47*; m5-HT2A agonist: -2; bovine MsrA act: -3

How did COC(=O)Nc1nc2c(C)cccc2s1 do in these assays?
TbMetRS inhib: 0; MsrA inh: 1; AI-2 QS modul: 4; AHR activator: 23; m5-HT2A agonist: -1; bovine MsrA act: -1

How did Cc1ccc(NC(=O)CSc2nnc(-c3cccs3)o2)cc1S(=O)(=O)N(C)C do in these assays?
AI-2 QS modul: 4; AHR activator: 56*

How did CC(=O)N1CCC(=NNc2nc3ccccc3[nH]2)CC1 do in these assays?
TbMetRS inhib: 2; MsrA inh: 0; AI-2 QS modul: 13; AHR activator: 63*; m5-HT2A agonist: -3; bovine MsrA act: -12

How did CCSc1cc(N2CCCC2)nc(-c2ccc(C)cc2)n1 do in these assays?
TbMetRS inhib: 0; MsrA inh: 0; AI-2 QS modul: 6; AHR activator: 2; m5-HT2A agonist: 4; bovine MsrA act: 7
